System: MS2 coat protein
Experiment: apparent Kd, MS2 coat protein; higher = weaker binding; RNA-MaP array; FMN 200 µM where present
Summary of the method: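 The apparent Kd comes from binding curves fitted cluster by cluster, filtered, and summarised as a median. Those curves followed SNAP-549-labelled MS2 coat protein from 0.7 or 1.5 nM, doubling to 3 µM, on Illumina sequencing-chip clusters where stalled E. coli RNA polymerase had transcribed the designs, without and then with constant ligand. The buffer was 100 mM Tris-HCl pH 7.5, 80 mM KCl, 4 mM MgCl2, BSA, DTT, yeast tRNA and Tween-20, and green signal was normalised to red-channel RNA signal and control-cluster median Fmax.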

[1] = designed as: OFF switch for flavin mononucleotide, no ligand
[2] = ligand present: flavin mononucleotide, designed as: OFF switch for flavin mononucleotide
[3] = designed as: ON switch for flavin mononucleotide, no ligand
[4] = ligand present: flavin mononucleotide, designed as: ON switch for flavin mononucleotide

| Sequence | apparent Kd [1] [nM] | apparent Kd [2] [nM] | apparent Kd [3] [nM] | apparent Kd [4] [nM] |
| --- | --- | --- | --- | --- |
| AACUGACAUGAGGAUCACCCAUGUCAGGAUAUGCUUCAUAAAAACAAACAAAAAUGAUGCAGAAGGGACAUGGA | 16.6 | 41.6 |  |  |
| AAUAAACACACAGGAUAUAGCAUCGACGUUGCGAACUUAGCGACGUCGAUGCUAGAAGGGUGAAAACAUGAGGAUCACCCAUGU |  |  | 73.3 | 19.2 |
| AAGAAGUCAGGAUAUCCUGCUCGUCACUUGCGUGAUGAGUAGGAGAAGGGACAUGAGGAUCACCCAUGUAAAGC | 46.4 | 43.1 |  |  |
| CUCUUGUCAGGAUAUCUUACAUAACAAUCGUAGUUACCAUUGGAGAAGGGACAUGAGGAUCACCCAUGUUAGCC | 23.8 | 46.5 |  |  |
| AGCUAGUACCGAGGAUAUACAUACAUGAGGAUCACCCAUGUAUACAUGAAUAAAUGAGACUACAUGUAGAAGGCGGUACUAGCA |  |  | 71.1 | 20 |
| UCACGGGACUAAGGAUAUACAUGAACUAUUAUUGUAGAAGGUAGAAUGUUAGAUUAUACACUAAACAUGAGGAUCACCCAUGUU | 21.1 | 19.6 |  |  |
| AUACUCAUGUAAGGAUAUGCAGCCGUUUCGGCUGCAGAAGGUACUAUAAUACAUGAGGAUCACCCAUGUCUUUUUAAUUUUUAC |  |  | 281 | 38.9 |
| GCGAUUGCGUAGAAGGUACAAUAUAAUACAUUGUAAGGAUAUACUUACAUGAGGAUCACCCAUGUUAAUGGAAUUUGCAAUCGC |  |  | 18.2 | 11.9 |
| AGAAAGGAAGGAUAUACAAGAAAGCUGGGCAACGUCUCAGAACAUGAGGAUCACCCAUGUAGAAGGUCCAGGAA | 25.2 | 34.3 |  |  |
| GCGCAAAGAUUAUUAUGAAUAAACAUGAGGAUCACCCAUGUAUAGGAUAUCGACUCGAAUAGAGUCGAGAAGGAUACAUAGCGC | 22.5 | 97.1 |  |  |
| UUAGAGGAUUAAGGAUAUGCAGAGAGAUCAUGCGCGUCGCGCACAUGAGGAUCACCCAUGUAAGAGCAGAAGGUAACUAUGAUC | 19.9 | 18.4 |  |  |
| UAUUAUGUCAGAGGAUAUAUAAAUAAAUUUAUAACAUGAGGAUCACCCAUGUACUUUAGUGUGAGGUAGAAGGUUGAUAAGAUA |  |  | 37.2 | 22.6 |
| AAUAACAGAGGAUAUACUGUUUUAUGUGUUUGUUGUUUUGAACAUGAGGAUCACCCAUGUAGAAGGCUGAGUAA | 29.1 | 25.9 |  |  |
| UCGUAUAAGGGCAUUACACAUGAGGAUCACCCAUGUACGUUAGAGGAUAUGCAUUUCAGUCGAACGUAGAAGGCUAGAGAAGGG | 117 | 100 |  |  |
| UCCAAGCUAGGAUAUACCCAGGGUUUGUUCUCUAACAAAACACAUGAGGAUCACCCAUGUAGAAGGAGCCGGGA | 58.1 | 62.9 |  |  |
| GCCGUAAAUGUGAGGAUAUACCUAUGGAUACAUAGGUAGAAGGCACAUGAGGAUCACCCAUGUUCUCAAUCGGC | 179 | 930 |  |  |
| AAUAAACUCACAGGAUAUAGCAUCGUCGGUAUGAACUUAAAGACGACGAUGCUAGAAGGGUGACCACAUGAGGAUCACCCAUGU |  |  | 903 | 114 |
| GGGUACAUCGGAGGAUAUCAUGUAAAUACAUGAGGAUCACCCAUGUCGAAGGAGACAUCGGAGAUUGAGAAGGCCGAUGUACCG |  |  | 87.7 | 579 |
| UCGUCGUCAGGAUAUUUUGUAUUGCAGAUUUCGCAGUUGCCAAAGAAGGGACAUGAGGAUCACCCAUGUAGUCU | 32.6 | 42.2 |  |  |
| UCUUUAUUUGUGAGGAUAUCGAUAAAAUGGAUUGUCGAGAAGGCACAUGAGGAUCACCCAUGUAUUGAACAGCA | 59.2 | 212 |  |  |
| UGGUACUAGGGAGGAUAUGGGAAGAUACAUGAGGAUCACCCAUGUUAAAGAAUGCCGAGAGGCAACUAGAAGGCCCUAGUACCU |  |  | 293 | 16.3 |
| ACAUGAGGAUCACCCAUGUAUACAUAGGAUAUUGGUGAUCAGGCAUGUUUUACAGGAUAUGUCUGCGAGAAGGAUGCACGUUGC |  |  | 810 | 452 |
| GUUUCGUCAGGAUAUGUGGCUUCGAUCGUGCGAAGAAGGCUACAGAAGGCACAUGAGGAUCACCCAUGUUCGUC |  | 34.6 |  |  |

— the EternaBench riboswitch data
